In ChEMBL document CHEMBL3351588, “Design, synthesis and biological evaluation of N-alkyl or aryl substituted isoindigo derivatives as potential dual cyclin-dependent kinase 2 (CDK2)/glycogen synthase kinase 3β (GSK-3β) phosphorylation inhibitors” (Eur J Med Chem, 2014):
Active and inactive are the calls of the source. The rule behind the calls is not given here.

Legend:
K562 [1] = test: Induction of apoptosis in human K562 cells assessed as late apoptotic cells level at 5 uM after 48 hrs by Annexin V-FITC/propidium iodide staining based flow cytometry (reference value: 0.54%); format: functional
Outline: (§1)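 K562 cells exposed for 24 h or 48 h to 0, 5.0, 10.0, 15.0, 20.0 or 30.0 µM; vehicle DMSO 0.5% v/v. Cells stained with FITC-Annexin V, then counterstained with PI, and analysed by FACScan flow cytometry. Quadrants: Annexin V−/PI− viable; Annexin V+/PI− early apoptotic; Annexin V+/PI+ late apoptotic/necrotic.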

K562 [2] = test: Induction of necrosis in human K562 cells after 24 hrs by Annexin V-FITC/propidium iodide staining based flow cytometry; format: functional, cell-based
Outline: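 Cells exposed to 0, 5.0, 10.0, 15.0, 20.0 or 30.0 μM for 24 h, or 0.5% DMSO. Stained with FITC–Annexin V and PI counterstain, then read by flow cytometry. Annexin V+/PI− scored as early apoptotic; Annexin V+/PI+ scored as late apoptotic/necrotic.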

A549 = test: Cytotoxicity against human A549 cells after 48 hrs by SRB assay; format: functional, cell-based; conditions: A549, 48 h
Outline: (§2)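 Cells seeded at 5 × 10³ per well and allowed to attach for 12 h, then exposed to a range of drug concentrations in their own medium for 48 h. Fixed with ice-cold TCA for 1 h at 4 °C, washed, then stained with 0.4% SRB for 30 min at room temperature. IC50 is the mean of three independent experiments.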

K562 [3] = test: Induction of cell cycle arrest in human K562 cells assessed as accumulation at S phase at 20 uM after 24 hrs by propidium iodide staining based flow cytometry (reference value: 44.90%); format: functional
K562 [4] = test: Induction of apoptosis in human K562 cells assessed as late apoptotic cells level at 30 uM after 24 hrs by Annexin V-FITC/propidium iodide staining based flow cytometry (reference value: 0.79%); format: functional; outline: as §1
K562 [5] = test: Induction of cell cycle arrest in human K562 cells assessed as accumulation at S phase after 24 hrs by propidium iodide staining based flow cytometry; format: functional
K562 [6] = test: Induction of apoptosis in human K562 cells assessed as necrotic cells level at 15 uM after 24 hrs by Annexin V-FITC/propidium iodide staining based flow cytometry (reference value: 0.0%); format: functional; outline: as §1
HeLa = test: Cytotoxicity against human HeLa cells after 48 hrs by SRB assay; format: functional, cell-based; outline: as §2
K562 [7] = test: Induction of cell cycle arrest in human K562 cells assessed as reduction in accumulation at G2/M phase after 24 hrs by propidium iodide staining based flow cytometry; format: functional
K562 [8] = test: Induction of cell morphological changes in human K562 cells assessed as chromatin condensation at 5 to 30 uM after 24 hrs by Hoechst 33342/propidium iodide staining based inverted fluorescence microscopy; format: functional
Outline: (§3)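 Cells treated for 24 h with 5.0–30.0 μM or with 0.5% DMSO, then collected and washed with PBS. Stained with Hoechst 33342 (5.0 μg/mL, 10 min, 37 °C), then with PI (10.0 μg/mL, 10 min, room temperature, dark). Nuclei scored by fluorescence microscopy as condensed/bright, fragmented, or PI-positive.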

K562 [9] = test: Induction of apoptosis in human K562 cells assessed as necrotic cells level at 10 uM after 48 hrs by Annexin V-FITC/propidium iodide staining based flow cytometry (reference value: 0.01%); format: functional; outline: as §1
L1210 = test: Cytotoxicity against mouse L1210 cells after 48 hrs by SRB assay; format: functional, cell-based; conditions: L1210, 48 h; outline: as §2
K562 [10] = test: Induction of cell cycle arrest in human K562 cells assessed as accumulation at G0/G1 phase at 20 uM after 24 hrs by propidium iodide staining based flow cytometry (reference value: 36.14%); format: functional
K562 [11] = test: Reduction in c-myc protein expression in human K562 cells at 5 to 30 uM after 24 hrs by Western blotting method; format: functional, cell-based
K562 [12] = test: Induction of apoptosis in human K562 cells assessed as viable cells level at 5 uM after 24 hrs by Annexin V-FITC/propidium iodide staining based flow cytometry (reference value: 97.64%); format: functional; outline: as §1
K562 [13] = test: Induction of cell morphological changes in human K562 cells assessed as nuclei compaction at 5 to 30 uM after 24 hrs by Hoechst 33342/propidium iodide staining based inverted fluorescence microscopy; format: functional; outline: as §3
K562 [14] = test: Induction of apoptosis in human K562 cells assessed as early apoptotic cells level at 20 uM after 24 hrs by Annexin V-FITC/propidium iodide staining based flow cytometry (reference value: […]); format: functional
K562 [15] = test: Induction of apoptosis in human K562 cells assessed as necrotic cells level at 20 uM after 48 hrs by Annexin V-FITC/propidium iodide staining based flow cytometry (reference value: 0.01%); format: functional; outline: as §1
K562 [16] = test: Induction of apoptosis in human K562 cells assessed as late apoptotic cells level at 15 uM after 24 hrs by Annexin V-FITC/propidium iodide staining based flow cytometry (reference value: 0.79%); format: functional; outline: as §1
K562 [17] = test: Induction of apoptosis in human K562 cells assessed as late apoptotic cells level at 10 uM after 48 hrs by Annexin V-FITC/propidium iodide staining based flow cytometry (reference value: 0.54%); format: functional; outline: as §1
K562 [18] = test: Induction of cell cycle arrest in human K562 cells assessed as accumulation at S phase at 5 uM after 24 hrs by propidium iodide staining based flow cytometry (reference value: 44.90%); format: functional
[19] = Cytotoxicity against human HCT116 cells after 48 hrs by SRB assay; format: functional, cell-based; conditions: HCT-116, 48 h; outline: as §2
K562 [20] = test: Reduction in beta-catenin protein expression in human K562 cells at 5 to 30 uM after 24 hrs by Western blotting method; format: functional, cell-based
K562 [21] = test: Induction of apoptosis in human K562 cells assessed as viable cells level at 15 uM after 24 hrs by Annexin V-FITC/propidium iodide staining based flow cytometry (reference value: 97.64%); format: functional; outline: as §1
K562 [22] = test: Induction of apoptosis in human K562 cells assessed as necrotic cells level at 5 uM after 24 hrs by Annexin V-FITC/propidium iodide staining based flow cytometry (reference value: 0.0%); format: functional; outline: as §1
[23] = target: Glycogen synthase kinase-3 beta (Homo sapiens) (UniProt P49841); test: Inhibition of GSK3beta Ser9 phosphorylation in human K562 cells at 5 to 30 uM after 24 hrs by Western blotting method; format: cell-based
Chain of Glycogen synthase kinase-3 beta (Homo sapiens) (P49841 whole entry, looked up): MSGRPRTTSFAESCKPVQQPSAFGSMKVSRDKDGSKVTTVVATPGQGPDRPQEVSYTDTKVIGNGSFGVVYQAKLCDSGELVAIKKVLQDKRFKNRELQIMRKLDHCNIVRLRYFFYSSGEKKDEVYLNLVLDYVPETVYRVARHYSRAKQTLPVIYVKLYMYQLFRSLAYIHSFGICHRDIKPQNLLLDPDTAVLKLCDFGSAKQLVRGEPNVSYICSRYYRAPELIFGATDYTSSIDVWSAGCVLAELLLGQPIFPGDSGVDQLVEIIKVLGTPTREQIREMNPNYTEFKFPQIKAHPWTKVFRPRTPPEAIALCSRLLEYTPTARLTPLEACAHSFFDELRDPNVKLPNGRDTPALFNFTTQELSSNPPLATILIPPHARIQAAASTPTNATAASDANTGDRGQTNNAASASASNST

K562 [24] = test: Induction of apoptosis in human K562 cells assessed as late apoptotic cells level at 15 uM after 48 hrs by Annexin V-FITC/propidium iodide staining based flow cytometry (reference value: 0.54%); format: functional; outline: as §1
K562 [25] = test: Induction of cell cycle arrest in human K562 cells assessed as reduction in accumulation at G0/G1 phase after 24 hrs by propidium iodide staining based flow cytometry; format: functional
K562 [26] = test: Induction of apoptosis in human K562 cells assessed as late apoptotic cells level at 5 uM after 24 hrs by Annexin V-FITC/propidium iodide staining based flow cytometry (reference value: 0.79%); format: functional; outline: as §1
K562 [27] = test: Induction of apoptosis in human K562 cells assessed as early apoptotic cells level at 20 uM after 48 hrs by Annexin V-FITC/propidium iodide staining based flow cytometry (reference value: 0.24%); format: functional; outline: as §1
K562 [28] = test: Induction of apoptosis in human K562 cells assessed as necrotic cells level at 10 uM after 24 hrs by Annexin V-FITC/propidium iodide staining based flow cytometry (reference value: 0.0%); format: functional; outline: as §1

COc1ccc(N2C(=O)/C(=C3/C(=O)Nc4ccccc43)c3ccccc32)cc1
Activity (K562 [1]): 0.76%
Activity (K562 [2]): Dose-dependent effect
IC50 (A549): 31.9 µM
Activity (K562 [3]): 56.34%
Activity (K562 [4]): 20.02%
Activity (K562 [5]): Dose-dependent effect
Activity (K562 [6]): 0.01%
IC50 (HeLa): 166 µM
Activity (K562 [7]): Dose-dependent effect
Activity (K562 [8]): Active
Activity (K562 [9]): 0.02%
IC50 (L1210): 102 µM
Activity (K562 [10]): 32.01%
inhibition (K562 [11]): Dose-dependent effect
Activity (K562 [12]): 96.21%
Activity (K562 [13]): Active
Activity (K562 [14]): 14.44%
Activity (K562 [15]): 0.51%
Activity (K562 [16]): 4.48%
Activity (K562 [17]): 1.39%
Activity (K562 [18]): 46.03%
IC50 [19]: > 200 µM
inhibition (K562 [20]): Dose-dependent effect
Activity (K562 [21]): 90.17%
Activity (K562 [22]): 0%
inhibition [23]: Dose-dependent effect
Activity (K562 [24]): 2.2%
Activity (K562 [25]): Dose-dependent effect
Activity (K562 [26]): 1.54%
Activity (K562 [27]): 5.51%
Activity (K562 [28]): 0.01%
